High-throughput results deposited in PubChem BioAssay by The Scripps Research Institute Molecular Screening Center.
Only some compounds are listed: those with a hit (about 3.1% of all), similar ones and a draw of the others.
OX1R antag-1 = OX1R (HCRTR1) antagonists, primary screen, fluorescence, CHO/OX1R cells, Fluo-8 calcium, orexin A; 330,000 compounds, 0.43% hits; Fluo-8 calcium fluorescence; AID 434989, 2010; Orexin/Hypocretin receptor type 1 (Homo sapiens), O43613; inhibition, % at 5 µM;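 active = inhibition above its plate's threshold, mean inhibition of all tested compounds on the plate plus 3 SD, cut at about 37% in these data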
CHO parental Ca = ATP-evoked calcium signal inhibitors, parental CHO, primary screen, counter-screen for OX1R antagonist project, cell-based, fluorescence, Fluo-8 calcium dye | parental CHO-K1, ATP-induced calcium, Fluo-8 fluorescence | inhibition, % at 5.6 µM | 330,000 compounds, 0.63% hits | AID 463079, 2010;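 active = inhibition above that plate's mean sample inhibition plus 3 SD, cut at about 26% in these data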
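Assay system – parental CHO cells · Reagent – ATP stimulus · Detection – intracellular calcium via Fluo-8 no-wash fluorescent dye · Evaluation – percent inhibition of ATP-evoked calcium rise, normalized to controls · Controls – ATP wells versus no-ATP DMSO wells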
GalR3 antag = GalR3 antagonists in HEK293 cells, primary screen, cell-based, fluorescence readout; HEK293 GalR3-CNG cAMP membrane potential fluorescence; galR3 body fused to GalR1 C-terminus; Galanin receptor type 3 (Homo sapiens), O60755; 360,000 compounds, 0.44% hits; inhibition, % at 3 µM; AID 651719, 2012;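 active = inhibition above the screen-wide average plus 3 SD, cut at about 13% in these data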;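 also: forskolin and galanin both at EC90 stimulate the cells; cAMP rise reported by CNG channel membrane potential dye signal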
Target sequence (O60755 1-299 limits assumed): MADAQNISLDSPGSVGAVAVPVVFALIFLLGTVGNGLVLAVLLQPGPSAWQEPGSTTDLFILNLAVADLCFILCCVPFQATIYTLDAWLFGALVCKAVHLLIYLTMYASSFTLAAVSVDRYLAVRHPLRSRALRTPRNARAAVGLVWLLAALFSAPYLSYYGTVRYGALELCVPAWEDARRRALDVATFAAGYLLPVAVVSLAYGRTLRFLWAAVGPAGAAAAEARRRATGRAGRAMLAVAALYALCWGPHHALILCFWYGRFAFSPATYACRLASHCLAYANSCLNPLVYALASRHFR
OX1R antag-2 = antagonists of human orexin 1 receptor (OX1R) | Orexin/Hypocretin receptor type 1 (Homo sapiens), O43613 | OX1R-expressing cells, FRET antagonist read-out | inhibition, % at 6.6 µM | 330,000 compounds, 1.8% hits | AID 485270, 2010; in the data active = inhibition mostly above about 38%, no sharp cut-off; inactive = mostly below about 40%
GPR7 antagonist = GPR7 receptor antagonists, primary screen, cell-based, fluorescence, single concentration; Neuropeptides B/W receptor type 1 (Homo sapiens), P48145; GPR7-expressing cells, fluorescence antagonist assay; inhibition, % at 4.4 µM; 290,000 compounds, 1.1% hits; AID 1861, 2009; in the data active = inhibition above about 16%, passing the limit was not always enough;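 also: cells stimulated with the agonist NPW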
Target sequence (P48145 whole entry, looked up): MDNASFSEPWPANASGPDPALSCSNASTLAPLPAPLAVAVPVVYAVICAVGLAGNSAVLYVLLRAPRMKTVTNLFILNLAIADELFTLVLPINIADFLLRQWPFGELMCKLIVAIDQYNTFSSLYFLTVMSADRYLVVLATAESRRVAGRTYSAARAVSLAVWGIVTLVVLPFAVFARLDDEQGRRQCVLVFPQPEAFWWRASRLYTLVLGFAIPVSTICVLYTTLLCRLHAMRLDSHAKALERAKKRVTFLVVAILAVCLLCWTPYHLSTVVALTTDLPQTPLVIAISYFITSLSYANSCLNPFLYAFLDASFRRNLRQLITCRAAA
GalR3 antag conf = GalR3 antagonist hit confirmation, cell-based, fluorescence, triplicate. shares compounds with GalR3 antag. HEK293 GalR3 CNG cAMP biosensor, membrane potential fluorescence; galR3 fused to GalR1 carboxy tail; challenged with forskolin and galanin at EC90. inhibition, % at 3 µM. 1,600 compounds, 59% hits. AID 652245, 2013;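 active = inhibition above the primary screen's cutoff, the mean inhibition of all screened compounds plus 3 SD, cut at about 13% in these data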
HEK-CNG parental = nonspecific cAMP agonists in parental HEK-CNG cells, counter-screen for GalR3 antagonist project, cell-based, fluorescence, high throughput; 1,600 compounds, 10% hits; shares compounds with GalR3 antag; AID 652268, 2013; HEK293-CNG parental cells, cAMP membrane potential fluorescence; normalised: DMSO wells 0%, forskolin wells 100%; activation, % at 3 µM; in the data active = activation above about 1.3%
Numbers stand for hits; - = inactive; . = not tested or not shown.

SMILES	OX1R antag-1	CHO parental Ca	GalR3 antag	OX1R antag-2	GPR7 antagonist	GalR3 antag conf	HEK-CNG parental
Cc1ccc(C2C3=C(CC(C)(C)CC3=O)NC3=C2C(=O)c2ccccc23)cc1 (stereo not drawn)	-	-	22.3	-	-	18.6	-
CCOC(=O)N(C)[C@H]1C[C@H]2c3cc(-c4ccccc4C)ccc3CCN2C[C@H]1[C@H](C)O	.	.	95	.	.	-	-
COc1ccc(OC)c2sc(N3CCN(c4ccccc4)CC3)nc12	-	-	15	-	-	-	-
Cc1nc(-c2ccc3c(c2)OCCCO3)cs1	-	-	-	-	-	.	.
CCOc1ccc(CN(C(=O)c2cc(=O)c3cc(C)cc(C)c3o2)C2CCS(=O)(=O)C2)cc1 (stereo not drawn)	-	-	17	-	-	-	-
Cc1nn(C)c(C(=O)NCc2ccc(Cl)cc2)c1Cl	-	-	81.6	-	-	100.4	-
N#CC(C#N)=C(Nc1ccc(F)cc1)SCc1cccc(Br)c1	-	70.2	92.1	-	-	99.6	-
O=C(NNc1ccnc2cc(Cl)ccc12)C1CCCCC1	-	35	27	-	-	112	-
C=CCSc1cc(C)nc2c(-c3ccccc3)cnn12	-	-	-	-	-	.	.
CC(/C=N\NC(=O)Cn1c(C)nc2ccccc21)=C\c1ccccc1	-	-	70	-	-	-	-
CN(C)CCNc1ccc2ncn3c4ccc(O)cc4c(=O)c1c23	.	.	-	.	.	.	.
CC1=NN(c2ccccc2)C(c2ccco2)C1 (stereo not drawn)	.	.	-	.	.	.	.
O=C(OCn1ncc(Cl)c(Cl)c1=O)c1ccc(C(F)(F)F)cc1	.	.	-	.	-	.	.
COc1cccc2sc3ccc(C#CC4(N)CCCCC4)cc3c(=O)c12	-	-	-	-	-	.	.
COCC(C)n1c(C)cc(C(=O)COC(=O)c2ccc3c(c2)NC(=O)CS3)c1C (stereo not drawn)	-	-	16.9	-	-	-	-
C=CCN1CC(COc2ccc(OC)cc2)OCCS1(=O)=O (stereo not drawn)	.	.	-	.	.	.	.
Cc1ccc(S(=O)(=O)N(C)C)cc1NC(=O)C1CCCCN1S(=O)(=O)c1ccccc1 (stereo not drawn)	-	-	-	-	.	.	.
O=C(N/N=C/c1ccc(O)cc1)c1cc(-c2ccc3c(c2)OCO3)n[nH]1	-	-	-	-	-	.	.
Oc1cccc(Oc2ncc(C(F)(F)F)cc2Cl)c1	-	-	13.0	-	-	-	-
OC(c1ccc(F)cc1)c1nc(-c2ccncc2)cs1 (stereo not drawn)	.	.	13.3	.	.	31.7	-
O=C(CC[C@H]1O[C@@H](n2ccc(=O)[nH]c2=O)[C@H](O)[C@@H]1O)NC1CCN(Cc2ccccc2)C1 (stereo partly drawn)	.	.	-	.	.	.	.
CCCCCCC12C(=Cc3cc(C)ccc31)c1ccccc1C(CC(=O)NCc1ccccc1)N2C(=O)OC (stereo not drawn)	.	.	-	.	.	.	.
CCOC(=O)C1CCN(C(=O)c2ccccc2)c2scc(-c3ccccc3)c2C1=O (stereo not drawn)	.	.	-	.	.	.	.
CCCNC(=O)Cn1cnc2sc(C(=O)N3CCN(Cc4ccc5c(c4)OCO5)CC3)c(C)c2c1=O	-	-	-	-	-	.	.
COc1cccc(NC(=S)N(CCCN2CCCC2)Cc2ccco2)c1	-	-	21	-	-	-	-
SMILES	OX1R antag-1	CHO parental Ca	GalR3 antag	OX1R antag-2	GPR7 antagonist	GalR3 antag conf	HEK-CNG parental
COC(=O)c1ccc(NC(=O)c2sc3nc(-c4ccccc4)cn3c2C)cc1	-	-	-	-	-	.	.
COC(=O)COc1cccc(NC(=O)c2cccc(C)c2)c1	-	-	19.8	-	-	57.1	-
CCCn1nc(C(=O)NNC(=O)CCCOc2ccc(OC)cc2)c2ccccc2c1=O	-	-	58	-	.	44	-
N#Cc1nc(N2CCCC2)nc(N2CCCC2)n1	-	-	98	-	-	112	-
Cc1cc(-c2ccccc2)n[nH]1	-	-	-	-	-	.	.
COC(=O)c1ccc2nc(-c3cccc(Cl)c3)c(Cc3ccccc3C(F)(F)F)n2c1	.	.	-	.	.	.	.
CCn1nc(CC(=O)Nc2ccc(-n3cnnn3)c(OC)c2)c2ccccc2c1=O	-	-	17	-	-	17	-
O=C(N/N=C/c1ccc(O)c(O)c1)N/N=C/c1ccc(O)c(O)c1	.	.	13.4	.	-	-	-
COc1cccc(C2NC(=S)NC(C)=C2C(C)=O)c1 (stereo not drawn)	.	.	-	.	.	.	.
CNc1ccccc1C(C)(C)c1cc(-c2ccc(F)cc2)no1	-	-	48.8	-	-	68.6	-
CSc1ccc(-c2ccc3c(c2)c(Sc2ccccc2)c(-c2ccccc2)n3C)cc1	.	.	-	.	.	.	.
COC(=O)[C@@]1(C(C)C)N=C(c2cc(OC)c(OC)c(OC)c2)[C@]2(O1)C(=O)N(C)c1ccc(Cl)cc12	.	.	-	.	.	.	.
COc1cccc(CNC(=O)[C@H]2CCCN2C(=O)[C@H]2CCCN2C(=O)c2cccs2)c1	.	.	-	.	.	.	.
COc1ccc(-c2cc(-c3n[nH]c(=S)n3-c3cc(OC)ccc3OC)[nH]n2)cc1	-	-	24	-	-	-	-
CCOC(=O)CC1(C)Oc2cc(Cl)ccc2N1S(=O)(=O)c1ccc(C)cc1 (stereo not drawn)	.	.	-	.	.	.	.
COc1cccc(CN(C)C(=O)c2ccc(OCC(=O)Nc3cccc(C(F)(F)F)c3)c(OC)c2)c1	51.9	64.7	89.8	-	.	93.8	-
Oc1ccc2ccccc2c1CN1CCCCC1	.	.	14	.	.	17	-
O=C(NCCCl)NNc1c(Cl)cc(Cl)cc1Cl	-	-	26.3	-	-	13.4	-
COc1ccc(-c2sc3ccccc3c2-c2ccc(OC)cc2F)cc1	.	.	-	.	.	.	.
C[C@H]1COc2cc(N3CCOCC3)ccc2S(=O)(=O)N1	.	.	-	.	.	.	.
Cc1ccc(S(=O)(=O)N2[C@@H](c3ccc(Cl)cc3)C(C(=O)O)=CC[C@H]2c2ccc3c(c2)OCO3)cc1	-	-	-	-	.	.	.
COc1cccc(C(=O)/C=C/c2ccc(OCC#N)c(OC)c2)c1	-	-	20	-	-	-	-
COC(=O)[C@]12C[C@H](CC(=O)NCCCCc3ccccc3)C(=O)N(CCC3=CCCCC3)C1=C[C@H](C(C)(C)C)O[C@@H]2C	.	.	-	.	.	.	.
